Experimental data: ChEMBL document CHEMBL1153229, “The first synthetic agonists of FFA2: Discovery and SAR of phenylacetamides as allosteric modulators” (Bioorg Med Chem Lett, 2010)

Columns and labels:
[1] = target: T1, Free fatty acid receptor 2 (Homo sapiens, UniProt O15552); test: Agonist activity at human FFA2 receptor expressed in CHO cells assessed as inhibition of forskolin-induced cAMP production; format: functional, cell-based
T1 sequence (O15552 whole entry): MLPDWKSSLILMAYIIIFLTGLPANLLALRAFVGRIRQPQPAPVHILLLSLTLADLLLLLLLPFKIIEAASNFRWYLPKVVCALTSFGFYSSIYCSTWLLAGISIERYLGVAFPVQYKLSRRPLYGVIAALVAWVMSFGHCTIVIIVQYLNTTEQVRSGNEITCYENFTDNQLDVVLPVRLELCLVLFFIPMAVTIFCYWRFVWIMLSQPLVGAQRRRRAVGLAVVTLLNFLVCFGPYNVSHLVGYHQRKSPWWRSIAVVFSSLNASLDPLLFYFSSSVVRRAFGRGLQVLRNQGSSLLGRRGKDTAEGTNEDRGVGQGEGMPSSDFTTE
Outline: (§1)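 Suspended cells, 10,000 per well, in Hank's balanced salt solution with 25 mM HEPES and 0.01% (w/v) BSA. Stimulated with forskolin (5 μM final) plus serially diluted test ligands, room temperature for 30 min. Antibody and lysis reagents then added, followed by overnight dark incubation with detection solution. Luminescence read (RLU). Efficacy expressed relative to acetate. Means of four experiments.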

[2] = target: T2, Free fatty acid receptor 2 (Homo sapiens) (UniProt O15552); test: Agonist activity at human FFA2 receptor expressed in CHO cells assessed as inhibition of forskolin-induced cAMP production relative to acetate; format: functional, cell-based; outline: as §1
T2 sequence (whole entry): T1 sequence (O15552 whole entry)

SMILES	IC50 [1]	Efficacy [2]
CC(C)C(C(=O)Nc1ncccn1)c1ccc(Cl)cc1 (racemic)	53 µM	50%
CC(C)C(c1ccc(Cl)cc1)S(=O)(=O)Nc1nccs1 (racemic)	> 100 µM	< 30%
CC(C)[C@H](CNc1nccs1)c1ccc(Cl)cc1	> 100 µM	< 30%
CC(C)[C@H](C(=O)Nc1nc(C(F)(F)F)cs1)c1ccc(Cl)cc1	17 µM	123%
CC(C)[C@@H](C(=O)Nc1nccs1)c1ccc(Cl)cc1	> 100 µM	< 30%
CC(C)[C@H](C(=O)NC1=NCCS1)c1ccc(Cl)cc1	2.1 µM	109%
CC(C)[C@H](C(=O)NC1=NC(=O)CS1)c1ccc(Cl)cc1	20 µM	96%
CCC(=O)O		100%
CC(C)[C@H](C(=O)Nc1ncc(C(=O)O)s1)c1ccc(Cl)cc1	79 µM	42%
CNC(=O)[C@H](c1ccc(Cl)cc1)C(C)C	11 µM	66%
CC(C)[C@H](C(=O)NC(C)(C)C)c1ccc(Cl)cc1	> 100 µM	< 30%
O=C(Cc1ccc(Cl)cc1)Nc1nccs1	> 100 µM	< 30%
CC(C)C(C(=O)Nc1nc2ccccc2s1)c1ccc(Cl)cc1 (racemic)	3 µM	91%
CCC[C@H](C(=O)Nc1nccs1)c1ccc(Cl)cc1	5.5 µM	108%
COCC[C@H](C(=O)Nc1nccs1)c1ccc(Cl)cc1	170 µM	53%
CC(C)[C@H](C(=O)Nc1ccon1)c1ccc(Cl)cc1 (racemic)	36 µM	90%
CC(C)[C@H](C(=O)Nc1cc[nH]n1)c1ccc(Cl)cc1		< 30%
CC(C)C(C(=O)Nc1cccnc1)c1ccc(Cl)cc1 (racemic)	49 µM	73%
O=C(Nc1ncc(F)s1)[C@H](c1ccc(Cl)cc1)C1CC1	1.2 µM	103%
CC(C)[C@H](C(=O)Nc1ncco1)c1ccc(Cl)cc1	25 µM	92%
CC(C)C(C(=O)Nc1nc2ccccc2[nH]1)c1ccc(Cl)cc1 (racemic)	5.2 µM	84%
CC(C)(C)[C@H](C(=O)Nc1ncc(N2CCOCC2)s1)c1ccc(Cl)cc1	1.6 µM	111%
CC(C)[C@H](C(=O)Nc1nnc(C(F)(F)F)s1)c1ccc(Cl)cc1	1.9 µM	115%

SMILES	IC50 [1]	Efficacy [2]
CC(C)(C)[C@H](C(=O)Nc1ncc(Br)s1)c1ccc(Cl)cc1	0.7 µM	95%
O=C(Nc1ncc(F)s1)[C@H](c1ccc(C(F)(F)F)cc1)C1CC1	1.1 µM	108%
CC(C)[C@H](C(=O)Nc1cccnn1)c1ccc(Cl)cc1	2.3 µM	101%
O=C(Nc1ncc(F)s1)C1(c2ccc(Cl)cc2)CC1	> 100 µM	< 30%
CC(C)[C@H](C(=O)Nc1ccn[nH]1)c1ccc(Cl)cc1	> 100 µM	
CC[C@H](C(=O)Nc1nccs1)c1ccc(Cl)cc1	5 µM	105%
CS(=O)(=O)c1ccc([C@@H](C(=O)Nc2ncc(F)s2)C2CC2)cc1	> 100 µM	< 30%
CC(C)(C)[C@H](C(=O)Nc1ncc(S(C)(=O)=O)s1)c1ccc(Cl)cc1	3.4 µM	107%
CC(C)C(C(=O)Nc1nccs1)c1ccc(Cl)cc1 (racemic)	0.8 µM	98%
O=C(Nc1ncc(F)s1)C1(c2ccc(Cl)cc2)CCCC1	5 µM	88%
Cc1csc(NC(=O)[C@H](c2ccc(Cl)cc2)C(C)C)n1	1.4 µM	87%
CC(C)[C@H](C(=O)Nc1ncc(C#N)s1)c1ccc(Cl)cc1	2 µM	105%
COC(=O)c1cnc(NC(=O)[C@H](c2ccc(Cl)cc2)C(C)C)s1	2 µM	98%
CC(C)[C@H](C(=O)N(C)c1nccs1)c1ccc(Cl)cc1	84 µM	37%
CSc1cnc(NC(=O)[C@H](c2ccc(Cl)cc2)C(C)(C)C)s1	0.5 µM	109%
CC(C)[C@H](C(=O)Nc1nc(C(C)(C)C)cs1)c1ccc(Cl)cc1	7.9 µM	45%
CC(C)[C@H](C(=O)Nc1ncc[nH]1)c1ccc(Cl)cc1	20 µM	55%
CC(C)(C)[C@H](C(=O)Nc1ncc(N2CCS(=O)(=O)CC2)s1)c1ccc(Cl)cc1	2.4 µM	118%
CC(C)[C@H](NS(=O)(=O)c1nccs1)c1ccc(Cl)cc1	> 100 µM	< 30%
CC(C)(C)[C@H](C(=O)Nc1ncc(C(F)(F)F)s1)c1ccc(Cl)cc1	1.5 µM	95%
O=C(Nc1ncc(F)s1)[C@H](c1ccccn1)C1CC1	45 µM	75%
CC(C)(C)[C@H](C(=O)Nc1ncc(C#N)s1)c1ccc(Cl)cc1	1.5 µM	106%
CN(C)c1cnc(NC(=O)[C@H](c2ccc(Cl)cc2)C(C)(C)C)s1	1.6 µM	112%

SMILES	IC50 [1]	Efficacy [2]
O=C(Nc1nccs1)C(c1ccc(Cl)cc1)c1ccc(Cl)cc1	> 100 µM	< 30%
CC(C)(C)[C@H](C(=O)Nc1ncc(Cc2ccc(Cl)cc2)s1)c1ccc(Cl)cc1	25 µM	100%
Cc1nc(NC(=O)[C@H](c2ccc(Cl)cc2)C(C)C)sc1C	1.8 µM	97%
CC(C)[C@H](C(=O)Nc1ccccn1)c1ccc(Cl)cc1	1.4 µM	92%
CC(C)[C@H](C(=O)Nc1cccc(F)n1)c1ccc(Cl)cc1	1.1 µM	84%
O=C(Nc1nccs1)[C@@H](CC1CC1)c1ccc(Cl)cc1	8.8 µM	72%
CC(C)[C@H](C(=O)NCc1ccccc1)c1ccc(Cl)cc1	> 100 µM	< 30%
CC(C)[C@H](C(=O)Nc1ncc(C(N)=O)s1)c1ccc(Cl)cc1	71 µM	59%
CC(C)[C@H](C(=O)Nc1nncs1)c1ccc(Cl)cc1	12 µM	115%
CN1CCN(c2cnc(NC(=O)[C@H](c3ccc(Cl)cc3)C(C)(C)C)s2)CC1	3.8 µM	113%
CC(C)C(C(N)=O)c1ccc(Cl)cc1 (racemic)	> 100 µM	< 30%
CC(C)C(C(=O)O)c1ccc(Cl)cc1 (racemic)	> 100 µM	< 30%
CC(C)C(C(=O)Nc1nnn[nH]1)c1ccc(Cl)cc1 (racemic)	> 100 µM	< 30%
CC(C)(C)[C@H](C(=O)Nc1ncc(F)s1)c1ccc(Cl)cc1	0.7 µM	92%
O=C(Nc1ncc(F)s1)C1(c2ccc(Cl)cc2)CCCCC1	8.5 µM	81%
O=C(Nc1ncc(F)s1)[C@H](c1ccnc(Cl)c1)C1CC1	16 µM	120%
CO/C(=N\c1nccs1)[C@H](c1ccc(Cl)cc1)C(C)C	> 100 µM	< 30%
CC(C)[C@H](NC(=O)c1nccs1)c1ccc(Cl)cc1	> 100 µM	< 30%
C=CC[C@H](C(=O)Nc1nccs1)c1ccc(Cl)cc1	1.1 µM	88%
CC(C)[C@H](C(=O)Nc1ncns1)c1ccc(Cl)cc1	2 µM	99%
CC(C)C(C(=O)Nc1nc(-c2cccnc2)cs1)c1ccc(Cl)cc1 (racemic)	> 100 µM	< 30%
O=C(Nc1ncc(F)s1)C1(c2ccc(Cl)cc2)CCC1	1.5 µM	89%
